Assay results taken from PubChem BioAssay.
Active and inactive are the calls of the source. Cut-off read from the data, not from the text of the source, unless noted: active = inhibition above about 30%; inactive = the rest.

Columns and labels:
[1] = Her2 expression decrease, cell viability multiplex – SKBR3 breast tumor cells, AlphaScreen, ATP viability, primary screen (AID 461;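 active = Her2 level under about 52% in both replicate screens, with viability over 70% of control, limit read from the data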;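 for Her2 level: lower value means less Her2 protein in the cells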;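 for viability: percent of carrier control wells set as 100% viability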); settings: SKBR3 Her2 protein level, 18-24 h, measured here: SKBR3 viability, ATP luminescence, at 10 µM
[2] = biological target: Receptor tyrosine-protein kinase erbB-2 (Homo sapiens) (UniProt P04626); assay: as above; settings: 18-24 h, at 10 µM, stronger effect = lower value
Receptor tyrosine-protein kinase erbB-2 (Homo sapiens), sequence (P04626 whole entry, looked up): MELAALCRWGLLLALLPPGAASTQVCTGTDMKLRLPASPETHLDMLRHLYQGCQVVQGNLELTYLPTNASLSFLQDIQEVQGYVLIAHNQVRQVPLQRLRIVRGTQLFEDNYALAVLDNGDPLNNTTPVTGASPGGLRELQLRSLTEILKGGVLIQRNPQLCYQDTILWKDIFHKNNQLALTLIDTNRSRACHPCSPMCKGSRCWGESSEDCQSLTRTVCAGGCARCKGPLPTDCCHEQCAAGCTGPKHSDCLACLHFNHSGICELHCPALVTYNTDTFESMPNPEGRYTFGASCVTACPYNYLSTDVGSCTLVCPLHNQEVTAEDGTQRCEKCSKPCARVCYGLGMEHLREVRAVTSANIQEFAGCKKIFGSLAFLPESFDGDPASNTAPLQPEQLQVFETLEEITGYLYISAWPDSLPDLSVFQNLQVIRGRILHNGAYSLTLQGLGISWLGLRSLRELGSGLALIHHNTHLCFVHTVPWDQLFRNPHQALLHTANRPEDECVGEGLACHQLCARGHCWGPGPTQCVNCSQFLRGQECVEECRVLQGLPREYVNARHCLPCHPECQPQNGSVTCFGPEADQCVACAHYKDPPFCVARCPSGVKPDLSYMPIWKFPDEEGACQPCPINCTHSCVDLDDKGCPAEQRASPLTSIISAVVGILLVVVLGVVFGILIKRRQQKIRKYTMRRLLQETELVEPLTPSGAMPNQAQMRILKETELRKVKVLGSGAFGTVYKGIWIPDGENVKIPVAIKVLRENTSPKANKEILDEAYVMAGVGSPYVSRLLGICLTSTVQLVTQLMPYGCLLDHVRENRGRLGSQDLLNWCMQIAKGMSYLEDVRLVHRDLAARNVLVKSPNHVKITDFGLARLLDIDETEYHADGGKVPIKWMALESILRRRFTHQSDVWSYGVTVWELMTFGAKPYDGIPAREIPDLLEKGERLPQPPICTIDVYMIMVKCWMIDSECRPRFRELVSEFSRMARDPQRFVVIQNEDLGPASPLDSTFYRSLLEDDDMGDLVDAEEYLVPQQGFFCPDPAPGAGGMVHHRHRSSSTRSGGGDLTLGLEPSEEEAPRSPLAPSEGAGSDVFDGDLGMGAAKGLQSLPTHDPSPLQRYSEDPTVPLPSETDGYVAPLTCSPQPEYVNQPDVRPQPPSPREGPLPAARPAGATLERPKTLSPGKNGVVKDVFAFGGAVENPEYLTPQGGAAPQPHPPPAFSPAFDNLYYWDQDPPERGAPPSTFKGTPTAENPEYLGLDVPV

[3] = reduced viability of SK-BR-3 breast cancer cells – cell-based, 24 h, human, pilot screen (AID 572;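 active = viability at or below 10% of carrier control in both of two separate runs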;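 note: compound exposure lasted between 18 and 24 h rather than exactly 24 h; 100% = carrier-treated control wells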); settings: SK-BR-3 viability, CellTiter-Glo luminescence, at 10 µM, stronger effect = lower value
[4] = HUVEC growth inhibition – cell-based, human, primary screen (AID 575;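 active = viability at or below 30% in both replicate assays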;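 note: 100% = median of untreated cell wells with 0.1% DMSO on each plate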); settings: HUVEC proliferation, CellTiter-Glo luminescence, 72 h; at 10 µM; stronger effect = lower value
Outline: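 Test system: primary human umbilical vein endothelial cells. Quantity: 1250 cells/well. Compound: single 10 µM dose, 0.1% DMSO, from 5x medium stock. Timing: 72 h treatment at 37 °C. Detection: ATP-based CellTiter-Glo luminescent read. Benchmarks: vehicle and MePR control wells. Format: 384-well plates coated with collagen.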

[5] = H69AR cell proliferation blockers – human, duplicate replicates, primary screen (AID 580;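 active = viability at or under a set limit in both replicates, limit being median viability minus 3 SD, cut at about 48% in these data, passing the limit was not always enough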;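 note: 100% = mean luminescence of untreated wells and 0% = no signal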); settings: H69AR lung tumor cells viability, ATP luminescence, 72 h; at 10 µM; stronger effect = lower value
[6] = MRP1 drug-resistance reversers in H69AR cells – cell-based, doxorubicin co-treatment, pilot screen (AID 601;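 active = viability loss from added drug above about 55%, and viability with drug at most 40%, in both replicates, limit read from the data, passing the limit was not always enough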); settings: CellTiter-Glo, 72 h, at 10 µM; for differential viability (reversal): stronger effect = higher value
[7] = yeast transport mutant growth inhibition pilot in 384-well plates, post-Golgi transport modulator project (AID 636; in the data active = inhibition above about 31%); settings: absorbance 615 nm, about 18 h, stronger effect = higher value
[8] = growth suppression of yeast trafficking mutant, preliminary HTS, modulators of trafficking downstream of Golgi apparatus project, 1536-format plate, OD 615 nm (AID 637); settings: yeast transport mutant growth, absorbance 615 nm, 18 h; stronger effect = higher value
[9] = H69AR cells + 2 uM doxorubicin, measured here: viability with 2 uM doxorubicin, stronger effect = lower value
[10] = H69AR cells, compound alone cytotoxicity

| SMILES | viability [1] | Her2 level [2] | viability [3] | viability [4] | viability [5] | differential viability (reversal) ([6]; H69AR cells + 2 uM doxorubicin) | viability [6, 9] | viability [6, 10] | inhibition [7] | inhibition [8] |
| --- | --- | --- | --- | --- | --- | --- | --- | --- | --- | --- |
| CC(C)(C)C1=C[C@@H](CO)C[C@@H](CO)C1 | 86% | 87% (inactive) | 86% (inactive) | 94.2% (inactive) | 87.3% (inactive) | -0.585% (inactive) | 87.9% | 87.3% | -4.13% (inactive) | -5.08% (inactive) |
| CCN(CC)S(=O)(=O)c1ccc2c(c1)nc(SCC(=O)NC1CC1)n2-c1ccccc1OC | 92.5% | 86.5% (inactive) | 92.5% (inactive) | 67.8% (inactive) | 91.3% (inactive) | 14.2% (inactive) | 77.1% | 91.3% | -5.81% (inactive) | 3.65% (inactive) |
| Cc1cc(C)c2c(n1)sc1c(N3CCOCC3)ncnc12 | 91% | 90% (inactive) | 91% (inactive) | 25.4% (active) | 76.6% (inactive) | 0.885% (inactive) | 75.7% | 76.6% | -6.35% (inactive) | 0.67% (inactive) |
| Brc1cccc(-c2cnc3n2CCCCC3)c1 | 95.5% | 89.5% (inactive) | 95.5% (inactive) | 67.1% (inactive) | 91.5% (inactive) | 11.1% (inactive) | 80.4% | 91.5% | -6.53% (inactive) | 4.26% (inactive) |
| COc1ccc(C(=O)NCCn2ccc3ccccc32)cc1 | 126% | 97% (inactive) | 126% (inactive) | 111% (inactive) | 92.5% (inactive) | 8.59% (inactive) | 84% | 92.5% | -5.6% (inactive) | 0.16% (inactive) |
| COc1ccc(Br)cc1CNC(=O)CCc1nc(-c2ccc(C)cc2)no1 | 101% | 77.5% (inactive) | 101% (inactive) | 87.4% (inactive) | 94.2% (inactive) | 11.5% (inactive) | 82.7% | 94.2% | -4.34% (inactive) | -4.67% (inactive) |
| Cc1ccc(Br)cc1S(=O)(=O)N1CCN(c2ccccc2)CC1 | 93.5% | 116% (inactive) | 93.5% (inactive) | 76.2% (inactive) | 79.4% (inactive) | -5.03% (inactive) | 84.5% | 79.4% | 1.17% (inactive) | -8.5% (inactive) |
| Cc1ccc(S(=O)(=O)N(CC(=O)N2CCC(C(N)=O)CC2)c2cccc(C(F)(F)F)c2)cc1 | 99.5% | 120% (inactive) | 99.5% (inactive) | 87.8% (inactive) | 82.9% (inactive) | -6.52% (inactive) | 89.4% | 82.9% | -3.33% (inactive) | 5% (inactive) |
| Nn1c(SCC(=O)Nc2ccc3c(c2)OCO3)nnc1C1CC1 | 102% | 78.5% (inactive) | 102% (inactive) | 105% (inactive) | 94.2% (inactive) | 2% (inactive) | 92.2% | 94.2% | -5.41% (inactive) | 8.25% (inactive) |
| Cc1csc(NC(=O)c2ccco2)n1 | 102% | 83.5% (inactive) | 102% (inactive) | 82.9% (inactive) | 83.3% (inactive) | 1.88% (inactive) | 81.4% | 83.3% | -3.46% (inactive) | -5.5% (inactive) |
| COc1ccc(OC)c(C2C(C(=O)Nc3cccnc3)=C(C)NC3=C2C(=O)CCC3)c1 (stereo not given) | 101% | 81% (inactive) | 101% (inactive) | 88.3% (inactive) | 98.4% (inactive) | 15.1% (inactive) | 83.3% | 98.4% | -6.22% (inactive) | 1.8% (inactive) |
| COc1ccc2[nH]c(=O)c(CN(Cc3cccs3)S(=O)(=O)c3cccc4nsnc34)cc2c1 | 96.5% | 80% (inactive) | 96.5% (inactive) | 59.2% (inactive) | 5.33% (active) | -0.125% (inactive) | 5.45% | 5.33% | -6.44% (inactive) | 1.43% (inactive) |
| C=CCNC(=O)CN(c1cccc(Br)c1)S(C)(=O)=O | 96% | 106% (inactive) | 96% (inactive) | 94.6% (inactive) | 102% (inactive) | 10.9% (inactive) | 91.3% | 102% | -5.6% (inactive) | 0.16% (inactive) |
| Cc1ccc(NC(=O)CSc2nnc(Cc3cccn3C)n2-c2ccc(F)cc2)cc1 | 82.5% | 78.5% (inactive) | 82.5% (inactive) | 84% (inactive) | 91.9% (inactive) | -4.92% (inactive) | 96.8% | 91.9% | -1.03% (inactive) | -4.83% (inactive) |
